Each structure is given as a SMILES string.

Here are results for 97 compounds from ChEMBL document CHEMBL4513216, “Probing the Open Global Health Chemical Diversity Library for Multistage-Active Starting Points for Next-Generation Antimalarials” (ACS Infect Dis, 2020).

The nature of the series: Toxicity liver stage against HepG2, at 10uM. The class given is cell-based. On the set-up: test concentration 10 uM, cell line HepG2-A16-CD81EGFP. To be noted: human, HepG2-A16-CD81EGFP cells; read-out: INHIBITION
In outline: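 Uninfected HepG2-A16-CD81EGFP cells, 3 × 10^3 per well, 1536-well, plated on prespotted compound at 10 μM final, parasite-free screening media added to match infected plates; puromycin 10 μM positive, DMSO 0.5% negative; run in parallel with 48 h PbLuc assay at 37 °C, 5% CO2; viability by CellTiter-Glo luminescence, normalized to controls.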
With `CN(C)C(=O)Cn1ccc2cc(NC(=O)N3CCOCC3)ccc21`, the cytotoxicity at 10 µM worked out at 6.35%.

Take `O=C(CCn1cc(Cl)cn1)N1CCCC(O)(CO)CC1` (configuration not stated): the cytotoxicity at 10 µM is -145%.

Consider `OC(CNCCn1cccn1)COc1ccc2ccccc2c1` (configuration not stated), for which the cytotoxicity at 10 µM was -26.4%.

Regarding `O=C1CC(c2cccnc2)c2c(sc3c2CCCC3)N1` (configuration not stated), the cytotoxicity at 10 µM was determined as 8.75%.

For the compound `CCN1CCOCC12CCN(C(=O)Cc1cccs1)CC2`, the cytotoxicity at 10 µM was determined as 6.22%.

As to `Cc1cc2n(n1)CC(CNCc1cnn(-c3ccccc3)c1)CN2` (configuration not stated), the cytotoxicity at 10 µM is -9.01%.

As for `Cc1ccc(S(=O)(=O)NCC(C)(C)N)c(F)c1`, the cytotoxicity at 10 µM was determined as 7.42%.

For `Cc1ccccc1S(=O)(=O)CCOC(C)C`, the cytotoxicity at 10 µM amounted to 0.456%.

Take `CCn1c(CN2CCCC2)nnc1C1CCN(S(=O)(=O)CC)CC1`: the cytotoxicity at 10 µM is -4.92%.

For `CN(C)c1ccc(C(=O)NCc2ccc(N3CCOCC3)cc2)cn1`, the cytotoxicity at 10 µM turned out to be 6.03%.

With `Cc1cccc(-c2nc(CN3CC(n4nc(C)cc4C)C3)no2)c1`, the cytotoxicity at 10 µM turned out to be 1.37%.

In the case of `OC(COCc1ccccc1Cl)CN1CC(n2cccn2)C1` (configuration not stated), the cytotoxicity at 10 µM was -7.7%.

Turning to `CC(C)n1c2ccccc2c2c1cc(C(=O)N(C)C)n2S(C)(=O)=O`, the cytotoxicity at 10 µM was -90.8%.

Consider `O=C1CCC2(CCC(NC(=O)NCc3cccnc3)CC2)N1` (configuration not stated), for which the cytotoxicity at 10 µM is -5.25%.

In the case of `c1cncc(O[C@H]2CC[C@H]3[C@H]2OCCN3C2CCCC2)c1`, the cytotoxicity at 10 µM was -6.05%.

Turning to `c1cncc(C[C@H]2[C@H](N3CCOCC3)CCN2Cc2cccs2)c1`, the cytotoxicity at 10 µM stood at 8.34%.

Turning to `Cc1nnc(C2CCN(c3ccc(F)cc3)CC2)o1`, the cytotoxicity at 10 µM was 0.207%.

For the compound `Cn1cc(C2CCCN2C(=O)COCCOc2ccccc2)cn1` (configuration not stated), the cytotoxicity at 10 µM is -16.3%.

For `COCc1ncn2c1CN(C(=O)c1ccc3ccccc3n1)CC2`, the cytotoxicity at 10 µM came out at 8.42%.

Regarding `COCCN(C)CCN1CC2(CCN(C3CCCCC3)CC2)OC1=O`, the cytotoxicity at 10 µM was 3.73%.

Turning to `CCS(=O)(=O)c1ccc2oc([C@H]3CCN(Cc4ccccc4)C3)nc2c1`, the cytotoxicity at 10 µM came out at 4.03%.

For `COc1c(CNC2CCc3ccccc32)c(C)nn1C` (configuration not stated), the cytotoxicity at 10 µM was 7.08%.

`CC(=O)c1ccc(-c2cnn(CC(=O)Nc3ccnn3C)c2)nc1`: the cytotoxicity at 10 µM worked out at 1.99%.

Turning to `Cc1ccccc1N1CC(C)N(Cc2ccc(C)c(F)c2F)CC1=O` (configuration not stated), the cytotoxicity at 10 µM is -1.66%.

In the case of `O=C([C@@H]1COC[C@H]2CN(C3CCOCC3)C[C@H]21)N1CCCO1`, the cytotoxicity at 10 µM was -3.2%.

For the compound `COc1ccc(-c2cc(=O)n3c(n2)CCCCC3)cc1`, the cytotoxicity at 10 µM is -14.1%.

Consider `O=C(c1ccoc1)N1CCC(NCc2cccnc2)CC1`, for which the cytotoxicity at 10 µM was found to be 8.21%.

`COc1ccc(S(=O)(=O)N[C@H]2CN(C(C)=O)C[C@@H]2C(C)C)cc1F`: the cytotoxicity at 10 µM is -0.277%.

Consider `COCCN1CCCN(C(=O)NC(C)Cn2ccnc2)CC1` (configuration not stated), for which the cytotoxicity at 10 µM was -9.29%.

With `CC(C)N(C)C(=O)c1ccc(Cl)c(NC(=O)COCC2CC2)c1`, the cytotoxicity at 10 µM came to 6.14%.

As to `CN(C)CCN1C(=O)CC[C@@H]2[C@H]1CCN2Cc1cccc(C#N)c1`, the cytotoxicity at 10 µM is -89.1%.

On to `NC(=O)COc1ccc(CN2CCNC(C(=O)NC3CC3)C2)cc1Cl` (configuration not stated), for which the cytotoxicity at 10 µM was found to be 0.887%.

Regarding `Cc1nccn1[C@@H]1CC[C@@H](NC(=O)CCCn2cncn2)[C@H]1O`, the cytotoxicity at 10 µM worked out at 6.17%.

Regarding `NCC1CN(C(=O)c2cccc(-n3cccn3)c2)CCO1` (configuration not stated), the cytotoxicity at 10 µM was -1.56%.

As for `CCc1nc(C2CCCN2C(=O)CCCn2cccn2)no1` (configuration not stated), the cytotoxicity at 10 µM was -13.1%.

On to `CC[C@@H]1C[C@H](C(F)(F)F)n2nc(C3CCN(S(=O)(=O)CC)CC3)cc2N1`, for which the cytotoxicity at 10 µM is -28.2%.

For `CC(NC(=O)Cc1ccon1)c1ccc(OCC2CC2)c(F)c1` (configuration not stated), the cytotoxicity at 10 µM is 5.47%.

Consider `CCc1nnc(CNC2CCCN(Cc3noc(C4CC4)n3)C2)o1` (configuration not stated), for which the cytotoxicity at 10 µM is -5.46%.

On to `c1coc(CN2Cc3ccnn3CC(COCC3CC3)C2)c1` (configuration not stated), for which the cytotoxicity at 10 µM is -153%.

As to `O=C([C@@H]1COC[C@H]2CN(C3CCOCC3)C[C@H]21)N1CCOCC1`, the cytotoxicity at 10 µM is -4.14%.

With `CCn1nc(C)c2nc(C(C)C)nc(NCCCn3cccn3)c21`, the cytotoxicity at 10 µM stood at 8.71%.

Consider `O=C(NCCCN1CCOCC1)c1ccn(COc2ccccc2)n1`, for which the cytotoxicity at 10 µM stood at 5.5%.

As for `CC(C)c1nc(CN(C)C2CCN(CCn3cc(C#N)cn3)C2)no1` (configuration not stated), the cytotoxicity at 10 µM was -6.29%.

Consider `CC(C)N1CC(C(=O)NCCOc2ccc3c(c2)OCO3)CC1=O` (configuration not stated), for which the cytotoxicity at 10 µM is -6.51%.

Take `CC(C)NC(=O)CC1COC2(CCN(Cc3ccsc3)CC2)C1` (configuration not stated): the cytotoxicity at 10 µM was -1.6%.

In the case of `CC(C)N1CCCC1c1csc(N)n1` (configuration not stated), the cytotoxicity at 10 µM was 2.33%.

As for `COC[C@@H]1CCC[C@]12CN(S(=O)(=O)c1cccs1)CCO2`, the cytotoxicity at 10 µM was -5.73%.

For `Cc1nn(C)c(N2CCOCC2)c1CNC1CCS(=O)(=O)C1` (configuration not stated), the cytotoxicity at 10 µM was -3.99%.

Take `Cc1ccc(NC(=O)Nc2c(O)c3ccccc3oc2=O)cc1`: the cytotoxicity at 10 µM was 3.21%.

Take `COCC(=O)N1CCCC2(COCCN(CCN(C)C)C2)C1` (configuration not stated): the cytotoxicity at 10 µM came out at 8.76%.

In the case of `Cc1cnn(CC(C)NCc2nc(-c3ccoc3)no2)c1` (configuration not stated), the cytotoxicity at 10 µM was determined as 23.3%.

With `CCc1nc(C)c([C@H]2CN(C)C[C@@H]2C(=O)NC(C)(C)c2ccccc2)[nH]1`, the cytotoxicity at 10 µM turned out to be 2.12%.

For the compound `CC(C)CNC(=O)c1ccc2nnc(C3CCN(S(C)(=O)=O)C3)n2c1` (configuration not stated), the cytotoxicity at 10 µM turned out to be 5.09%.

As for `Cc1ccc(C(=O)N2CCOC(c3nc(-c4ncccn4)no3)C2)cc1` (configuration not stated), the cytotoxicity at 10 µM was -19.9%.

As for `Cc1ccc(CCN2CCCC23Cc2ccccc2CNC3=O)cc1` (configuration not stated), the cytotoxicity at 10 µM amounted to 7.41%.

For the compound `Cc1noc(CNC(=O)NCCc2ccc(Cl)cc2)n1`, the cytotoxicity at 10 µM was determined as 6.93%.

On to `Cn1nnnc1SCCC(=O)NCC1Cc2ccccc2O1` (configuration not stated), for which the cytotoxicity at 10 µM is 9.35%.

In the case of `CN1CCN(C(=O)c2cc(-c3cccs3)cs2)CC1`, the cytotoxicity at 10 µM was found to be 3.51%.

Turning to `O=C(c1ccccn1)N1CCCC(c2ncncc2-c2ccncc2)C1` (configuration not stated), the cytotoxicity at 10 µM is -0.0141%.

Consider `CC(NC(=O)N1CCC(CO)CC1)c1csc2ccccc12` (configuration not stated), for which the cytotoxicity at 10 µM is -5.4%.

Take `O=C(NCCNc1ncccn1)C1CC(=O)N(Cc2ccccn2)C1` (configuration not stated): the cytotoxicity at 10 µM is -10.4%.

In the case of `O=C1NCC2(CCCN(Cc3cccnc3)C2)Oc2ccccc21` (configuration not stated), the cytotoxicity at 10 µM is -24.1%.

Take `CC(C)OCc1ccccc1CNC(=O)C(C)(C)C`: the cytotoxicity at 10 µM is -8.11%.

With `COC(=O)[C@H](C)NC(=O)c1cc(-c2cccc(Cl)c2)no1`, the cytotoxicity at 10 µM is -7.25%.

As for `CC1COCCN1C(=O)c1ccc(=O)n(Cc2ccccc2)n1` (configuration not stated), the cytotoxicity at 10 µM is -1.19%.

Take `CCN(CC(=O)Nc1cc(C(C)(C)C)no1)Cc1ccc(Cl)s1`: the cytotoxicity at 10 µM came to 6.13%.

Regarding `CCOC(=O)CCC(=O)N1CCC(CSCc2ccco2)CC1`, the cytotoxicity at 10 µM is -10.3%.

Turning to `Cc1nc(C)n(CCCNc2ncnc3onc(C)c23)n1`, the cytotoxicity at 10 µM was -7.12%.

As for `COC1CN(C(=O)Nc2ccccc2)CCC(=O)N(C)c2ccccc21` (configuration not stated), the cytotoxicity at 10 µM was -9.69%.

Consider `COCCN1CC[C@@H]2CN(Cc3nccn3C)C[C@@H]2C1`, for which the cytotoxicity at 10 µM is -76.5%.

For the compound `Cc1nc(CN2CCOC(CN(C)c3cccnn3)C2)cs1` (configuration not stated), the cytotoxicity at 10 µM is 0.938%.

With `Cc1nc(CN2CCCN(CCOc3ccc(C#N)cc3)CC2)no1`, the cytotoxicity at 10 µM is -5.93%.

For `c1cnc(Nc2ccc(C3CCCCN3)cn2)cn1` (configuration not stated), the cytotoxicity at 10 µM came to 1.24%.

As to `CCS(=O)(=O)N1CCN(C(C)c2ccccc2OC)CC1` (configuration not stated), the cytotoxicity at 10 µM came out at 4.55%.

As to `O=C(O)CCC(=O)N1CCC(c2noc3cc(F)ccc23)CC1`, the cytotoxicity at 10 µM was -14.8%.

`CN1CCOCC2(CCCN(C(=O)c3cnccn3)C2)C1` (configuration not stated): the cytotoxicity at 10 µM was -75.4%.

On to `Cc1nc(C2(O)CCCNCC2)sc1CCOc1ccccc1` (configuration not stated), for which the cytotoxicity at 10 µM was -28.5%.

For the compound `NC(=O)C1CCN(C(=O)NCc2ccc(-c3ccn[nH]3)cc2)CC1`, the cytotoxicity at 10 µM was -1.73%.

On to `O=C(NCCc1cc(=O)[nH]cn1)c1[nH]nc2c1CCCC2`, for which the cytotoxicity at 10 µM stood at 2.22%.

`O=C(NCc1ccoc1)NC1CCCN(c2ncccn2)C1` (configuration not stated): the cytotoxicity at 10 µM was -1.27%.

Take `Cc1cccc2ncn(C(C)Cn3cccn3)c(=O)c12` (configuration not stated): the cytotoxicity at 10 µM is -4.4%.

Take `NC(=O)N1CCC2(CC1)CN(c1ncccn1)CCO2`: the cytotoxicity at 10 µM was -75.1%.

As for `CNc1cncc(C2CCCN2C(=O)CCn2ccnc2)n1` (configuration not stated), the cytotoxicity at 10 µM was determined as 3.91%.

Turning to `COCCN1CCN(Cc2nc3c(s2)CCCC3)[C@H]2CS(=O)(=O)C[C@H]21`, the cytotoxicity at 10 µM was 6.81%.

In the case of `Cc1cccc(-c2c[nH]c(C3CCCN3C(=O)Cn3cc(C)cn3)n2)c1` (configuration not stated), the cytotoxicity at 10 µM was determined as 4.56%.

`c1ccc(C(CC2CN(Cc3ncc[nH]3)CCO2)c2ccccc2)cc1` (configuration not stated): the cytotoxicity at 10 µM is -0.73%.

For the compound `N#CCCCS(=O)(=O)NC(=O)c1ccccc1F`, the cytotoxicity at 10 µM was 0.749%.

Turning to `CCc1ccc2c(c1)C(CCNC(=O)CCc1ccsc1)C(=O)N2` (configuration not stated), the cytotoxicity at 10 µM is -41.5%.

As to `CSc1cccc(CN(C)C(=O)C2CC(=O)N(CCN(C)C)C2)c1` (configuration not stated), the cytotoxicity at 10 µM is -16.5%.

As to `O=C(Nc1ncn(CC(=O)N2CCCCCC2)n1)C1CCCC1`, the cytotoxicity at 10 µM is -11.2%.

Consider `COc1cccc(OC)c1OCCN1C(=O)CCNC1=O`, for which the cytotoxicity at 10 µM was -7.89%.

As to `O=C(Nc1cnn(CCN2CCOCC2)c1)c1ccccc1Cl`, the cytotoxicity at 10 µM is -5.81%.

For the compound `CN1CCN(C2COC3(CCN(Cc4cccs4)CC3)C2)CC1` (configuration not stated), the cytotoxicity at 10 µM was -84.5%.

In the case of `CCc1c(C)nn(CCN2CC3(CCOC3)CCC2=O)c1C` (configuration not stated), the cytotoxicity at 10 µM is 1.94%.

For the compound `Cc1ccccc1-c1csc2c(=O)[nH]c(N3CCCC(C(=O)O)C3)nc12` (configuration not stated), the cytotoxicity at 10 µM is -3.16%.

For `CN(C)CCNC(=O)CNC(=O)N1CCc2c([nH]c3ccc(Cl)cc23)C1`, the cytotoxicity at 10 µM came to 7.36%.

`O=C(NC(Cc1ccsc1)c1nccs1)C1CCOCC1` (configuration not stated): the cytotoxicity at 10 µM worked out at 1.9%.
